{"data": "Experimental data of several laboratories", "medium": "Caco-2", "note": "Compare with care: the assays were run in different laboratories."}
{"Compound": "CCOC(=O)[C@@]12C[C@@H]1[C@@H](n1ccc3c(NC)nc(C#Cc4ccc(Cl)s4)nc31)[C@H](O)[C@@H]2O", "conditions": "10 µM, 2 h, pH 7.4", "efflux ratio": 15.6}
{"Compound": "Nc1nc2c(ncn2COCCO)c(=O)[nH]1", "conditions": "10 µM, 2 h, pH 7.4", "efflux ratio": 9.42}
{"Compound": "CNC(=C[N+](=O)[O-])NCCSCc1ccc(CN(C)C)o1", "efflux ratio": 5}
{"Compound": "CC(C)NCC(O)COc1cccc2ccccc12 (stereo not drawn)", "conditions": "5 µM, 1 h", "efflux ratio": 0.8}
{"Compound": "C[C@H]1O[C@@H](O[C@H]2[C@@H](O)C[C@H](O[C@H]3[C@@H](O)C[C@H](O[C@H]4CC[C@@]5(C)[C@H](CC[C@@H]6[C@@H]5C[C@@H](O)[C@]5(C)[C@@H](C7=CC(=O)OC7)CC[C@]65O)C4)O[C@@H]3C)O[C@@H]2C)C[C@H](O)[C@@H]1O", "conditions": "10 µM, 2 h, pH 7.4", "efflux ratio": 87.9}
{"Compound": "Cn1c(=O)c2c(nc(S)n2C)n(C)c1=O", "conditions": "10 µM, 2 h", "efflux ratio": 3.3}
{"Compound": "CO[C@@H](C[C@H]1C(C)=CC[C@@H]2[C@]3(C)C[C@H](O[C@@H]4O[C@@H](C)[C@H](OC(=O)c5cccc(O)c5)[C@@H](O[C@@H]5O[C@H](CO)[C@@H](O)[C@H](O)[C@H]5NC(C)=O)[C@H]4O)[C@@H](O)C(C)(C)[C@H]3CC[C@]21C)[C@H](N)C(=O)O.O=C(O)C(F)(F)F", "conditions": "5 µM, 1 h", "efflux ratio": 4.6}
{"Compound": "CC(C)NCC(O)COc1cccc2ccccc12 (stereo not drawn)", "conditions": "10 µM, 2 h, pH 7.4", "efflux ratio": 0.47}
{"Compound": "C[C@H]1O[C@@H](O[C@H]2[C@@H](O)C[C@H](O[C@H]3[C@@H](O)C[C@H](O[C@H]4CC[C@@]5(C)[C@H](CC[C@@H]6[C@@H]5C[C@@H](O)[C@]5(C)[C@@H](C7=CC(=O)OC7)CC[C@]65O)C4)O[C@@H]3C)O[C@@H]2C)C[C@H](O)[C@@H]1O", "efflux ratio": 643}
